Screening data deposited in PubChem BioAssay by several laboratories.
The list is not random: actives were taken first. Their share in the collection is about 5.2%.
M1 antagonist: antagonists of rat M1 muscarinic receptor; AID 628; CHO-M1 cells, Fluo-4 calcium, ACh EC80 antagonist mode; stronger effect = lower value; P08482; 64,000 compounds, 3.4% hits; B-score at 10 µM;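 active = calcium fluorescence response, raw or row-and-column corrected B-score, differing from the plate sample mean either way at a set confidence level, mostly lower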
WNV protease inh: WNV NS2B-NS3 proteinase inhibition; P06935; WNV NS2B-NS3 protease, fluorogenic substrate Ex360/Em465; stronger effect = lower value; z-score (no concentration beside the values); 65,000 compounds, 0.18% hits; in the data active = z-score below about -3
E coli WT exp: blocks growth of wild type E. coli BW25113. OD600 absorbance. growth inhibition, % at 100 µM. 98,000 compounds, 0.15% hits;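 active = growth inhibition above about 50% at one test dose, limit read from the data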;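 note: growth measured after 20 h incubation at 37 °C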
M1 ag: M1 muscarinic receptor agonism; CHO-M1 cells, Fluo-4 calcium fluorescence, agonist mode; stronger effect = higher value; B-score at 10 µM; 64,000 compounds, 3% hits; AID 626;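 active = fluorescence rise, raw or as B-score row- and column-corrected plate score, outside the 99.7% band of its plate's samples, either direction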
Ecoli tolC: E. coli tolC mutant growth inhibition | E. coli BW25113 tolC mutant growth, OD615 | growth inhibition, % at 10 µM (by protocol) | 65,000 compounds, 2.2% hits | AID 573;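 active = growth inhibition at or above a cutoff equal to the mean over every tested compound plus 3 SD, cut at about 60% in these data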;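 note: growth measured after 20 h incubation at 37 °C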
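Material: E. coli BW25113 ΔtolC::kan, tolC deletion mutant strain. Measure: percent growth inhibition. Schedule: 37 °C, 20 h exposure. Doses: single-point testing at 10 µM. Signal: A615 absorbance measurement. Buffer or medium: kanamycin-containing LB broth (50 µg/mL).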
AP complement: alternative pathway complement inhibition, orthogonal assay; inhibition, % at 5 µM; 62,000 compounds, 0.08% hits; AID 1235; Human serum alternative complement pathway, LPS-coated ELISA, C3 deposition; tested in compound mixtures;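 active = inhibition above 30% in each of the two pooled mixtures holding the compound, so the lower value exceeds 30%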;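 note: 0% = serum in Mg-EGTA without compound and 100% = EDTA serum blank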
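Medium: diluted human serum in Mg2+-EGTA GVB++. Assay system: human serum complement alternative pathway, C3 deposition onto LPS. Also added: Plate-bound LPS. Technique: Anti-C3 ELISA, OD 450 nm. Measure: percent inhibition. Incubation: 1 h at 37 °C. Dosing: 5 µM each compound, pools of ten, 50 µM per pool.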
M1 ag confirm: rat M1 muscarinic agonism, confirmation; shares compounds with M1 ag; CHO-M1 cells, Fluo-4 calcium fluorescence, agonist mode; actives lie on both sides; fluorescence change (max-min) at 10 µM; 1,700 compounds, 19% hits;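 active = fluorescence change differs from the solvent-only DMSO control mean at a set confidence level in both duplicate runs; inconclusive = differs from solvent-only control mean in just one of two runs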;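 note: an EC20 dose of acetylcholine follows compound addition during the same imaging run; raw fluorescence intensity difference in instrument units with no normalization to controls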
M4 agonist ctr: counter-screen for M1 agonists: activity at rat M4 receptor; CHO M4/Gqi5 cells, Fluo-4 calcium fluorescence, agonist mode; actives lie on both sides; 1,700 compounds, 9% hits; fluorescence change (max-min) at 10 µM; shares compounds with M1 ag;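 active = fluorescence change differing from the plate's solvent-only control wells at 99.7% confidence in both duplicates, whether higher or lower; inconclusive = differs from solvent controls in only one of two duplicates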
Target sequence (P08485 whole entry, looked up): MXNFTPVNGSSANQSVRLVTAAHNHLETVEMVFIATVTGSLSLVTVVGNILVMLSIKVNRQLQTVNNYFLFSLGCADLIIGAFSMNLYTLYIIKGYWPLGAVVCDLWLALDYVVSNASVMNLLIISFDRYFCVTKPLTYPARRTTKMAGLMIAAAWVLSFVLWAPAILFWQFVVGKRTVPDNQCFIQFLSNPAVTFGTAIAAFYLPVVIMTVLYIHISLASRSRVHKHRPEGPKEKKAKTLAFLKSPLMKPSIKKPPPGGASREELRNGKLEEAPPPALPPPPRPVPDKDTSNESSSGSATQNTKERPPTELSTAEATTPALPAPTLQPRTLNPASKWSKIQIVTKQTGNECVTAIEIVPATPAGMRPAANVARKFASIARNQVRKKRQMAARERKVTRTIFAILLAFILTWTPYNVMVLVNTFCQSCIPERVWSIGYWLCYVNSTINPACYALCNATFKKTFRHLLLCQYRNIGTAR
* hit, by the source's call; u = inconclusive; x = no result shown.

SMILES	M1 antagonist	WNV protease inh	E coli WT exp	M1 ag	Ecoli tolC	AP complement	M1 ag confirm	M4 agonist ctr
Cc1ccc(OCc2nc(-c3ccc(-n4cccc4)cc3)no2)cc1C	x	x	-4	x	x	x	x	x
C/C(NC1CCCCC1)=C(/C#N)C(=O)NCCN1CCOCC1	-0.3	-0.44	4	0.54	-26	5	x	x
CCOc1ccc2oc(-c3ccccc3)c(C(=O)N3CCN(CCO)CC3)c2c1	-0.62	0.03	-3	4.2*	8	6	-9.5	u
CCOc1ccc(NS(=O)(=O)c2ccc3[nH]cc(C(=O)NCC4CCCO4)c(=O)c3c2)cc1 (stereo not given)	-0.74	-0.49	-15	0.84	-1	7	x	x
c1ccc(N2CCN(c3nc4ccccc4n4nnnc34)CC2)cc1	0.11	0.95	-17	17*	22	10	u	u
Cc1ccc(OCCn2cc(Br)c(=O)[nH]c2=O)cc1	x	x	-7	x	x	x	x	x
O=S(=O)(c1cccc(-c2nnc(SCc3ccc(Cl)cc3)o2)c1)N1CCCCC1	-0.24	-1.3	-13	1	21	9	x	x
CS(=O)(=O)N(Cc1ccccc1)c1ccc(C(=O)N2CCc3ccccc3C2)cc1	x	x	1	x	x	x	x	x
CCn1cc(C(=O)NCc2ccco2)c(=O)c2cc(S(=O)(=O)N3CCCCCC3)ccc21	0.61	0.2	-6	0.51	23	-2	x	x
O=S(=O)(Nc1nc2ccc(S(=O)(=O)N3CCCC3)cc2s1)c1ccc(F)cc1	x	x	-11	x	x	x	x	x
Cc1cc2c(C)cc(=O)oc2c2c1NCCC2	-0.85	10	9	2.4	25	15	x	x
COc1cc(C(=O)Nc2nccs2)c(Br)c(OC)c1OC	-0.65	-0.41	-1	2.9*	0	1	-11	-41
CCn1cc(C(=O)NCc2ccccn2)c(=O)c2cc(S(=O)(=O)N3CCCCC3)ccc21	1.2	-0.46	1	11*	-9	11	73*	17
COC(=O)COc1ccc(S(=O)(=O)NCc2cccnc2)cc1C	-0.82	-1.1	-1	-0.21	-3	-1	x	x
COCCOC(=O)c1c(C)oc2ccc(NS(=O)(=O)c3ccccc3)cc12	0.008	-1.7	-1	-0.2	35	8	x	x
C=C1c2cc(OC)ccc2NC(=O)N1CC	0.069	0.75	-6	8.2*	-12	x	71*	11
CCN1C(=O)c2cccc3c(NC(=O)c4ccc5c(c4)OCCO5)ccc1c23	0.036	0.09	-21	9*	-18	1	2.8	134*
CS(=O)(=O)N1CCc2cc(S(=O)(=O)Nc3ccc4c(c3)OCCO4)ccc21	-1.1	-0.14	4	1.8*	-4	x	8.9	-23
CCn1c(SCC(=O)N2CCN(S(=O)(=O)c3ccccc3)CC2)nnc1-c1cccs1	-1.4	-0.68	2	-1.4	3	25	x	x
Clc1ccc(Cn2ncc3c(N4CCOCC4)ncnc32)cc1	-0.0064	-0.6	-19	4.6*	15	25	u	9.3
COc1ccc(C2C(C(=O)c3cccs3)=C(O)C(=O)N2c2nnc(C)s2)cc1OC (stereo not given)	-1.5	0.45	2	68*	-13	-4	96*	42
Cc1cn(-c2ccc(Br)cc2)[nH]c1=O	0.75	1.2	-10	2.1*	0	12	-18	u
CCN1CCCC1CNC(=O)C(=O)Nc1ccccc1OC (stereo not given)	x	x	-4	x	x	x	x	x
CCOC(=O)C(C)(C)Sc1nc2c(cnn2-c2ccc(Cl)cc2)c(=O)[nH]1	0.16	0.13	-7	-1.1	21	2	x	x
Cc1cccc(C(CC(=O)N2CCCC2)c2ccccc2)c1O (stereo not given)	0.038	1.5	-1	4.1*	-1	-9	4.1	-2.5
SMILES	M1 antagonist	WNV protease inh	E coli WT exp	M1 ag	Ecoli tolC	AP complement	M1 ag confirm	M4 agonist ctr
Cn1c(=O)cc(-c2ccccc2)c2ccccc21	0.4	-0.4	4	0.92	35	-15	x	x
Cc1ccc(C2C(C#N)=C(N)Oc3c2sc2ccccc32)o1 (stereo not given)	-0.052	2.3	1	109*	33	4	165*	53
Cc1c(C(=O)Nc2cccc(Cl)c2)oc2ccc(S(=O)(=O)N3CCC4(CC3)OCCO4)cc12	-1.3	-0.76	1	3.6*	28	7	-3.4	-20
Cc1ccccc1-n1c(Cc2cccs2)n[nH]c1=S	x	x	9	x	x	x	x	x
CCOC(=O)C1CCCN(C(=O)c2ccc(CS(=O)(=O)c3ccc(C)cc3)o2)C1 (stereo not given)	0.7	1.9	3	34*	3	3	261*	-15
Cc1nn(-c2nc3ccccc3[nH]2)c(N)c1-c1ccccc1	0.042	0.26	x	0.52	76*	22	x	x
CC1CCCCN1C(=O)CSc1nc(N)cc(=O)[nH]1 (stereo not given)	x	x	1	x	x	x	x	x
CCOC(=O)c1c(N)c(C#N)cn1-c1ccccc1	-0.82	-0.49	0	0.51	3	9	x	x
COc1ccc(C(=O)N2CCN(c3ccc(C)c(C)c3)CC2)cc1OC	0.03	-0.11	-4	-2.5*	3	31	u	-83*
COc1ccccc1OCC(=O)N(Cc1nc(-c2ccc(Cl)cc2)no1)C(C)C	-0.64	0.69	-15	-0.17	10	3	x	x
COc1ccc(S(=O)(=O)Nc2ccccn2)cc1OC	0.32	1.1	11	-0.52	-7	2	x	x
O=C(O)CC(CNS(=O)(=O)c1ccccc1)c1ccccc1 (stereo not given)	-0.037	-0.34	8	-0.91	-22	7	x	x
Cn1c(C(=O)Nc2ccc3c(c2)OCCO3)cc2c(=O)n(C)c3ccccc3c21	-0.19	2	0	4.6*	38	16	3.7	-11
CC1CCC(C(=O)NC(C(=O)NCc2cccnc2)C(C)C)CC1 (stereo not given)	x	x	5	x	x	x	x	x
O=C(NCCCN1CCOCC1)c1cc(-c2ccc(Br)cc2)on1	-0.5	0.41	21	2.2*	1	5	u	-44
O=C(c1ccccc1)c1nc2ccccc2n(CCCn2c(=O)c(C(=O)c3ccccc3)nc3ccccc32)c1=O	x	x	-15	x	x	x	x	x
O=C(NCc1ccccc1)c1cccc(NC(=O)c2ccco2)c1	-0.23	x	2	0.058	9	8	x	x
CCOC(=O)c1cn(-c2ccccc2)nc1-c1ccncc1	-0.24	-0.41	-18	2.2*	-6	16	u	u
CCN=C(NCC)SC1CC(=O)N(c2ccccc2)C1=O (stereo not given)	-2.1	0.69	-18	10*	-24	-1	-11	-28
CN(C)CCNc1nc2c(c(=O)[nH]c(=O)n2C)n1CC(O)COc1ccc(Cl)cc1Cl (stereo not given)	0.016	0.93	4	4.2*	-12	29	-7.6	-24
